High-throughput results as filed in PubChem.
A1 inh = inhibitors of the anti-apoptotic protein A1, read as caspase activation. MEF A1-2A-BIM cells, Caspase-Glo 3/7 luminescence, 3 h; percent of clofoctol response, vehicle zero. caspase activation, % (concentration not given with the values). 0.066% of 330,000 active;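 active = over half of replicate activation scores above 10%, or exactly half above 10 with the replicate mean above 10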
XBP1 UPR activ = activators of adaptive arm of unfolded protein response (XBP1) | 0.33% of 330,000 active | activation, % at 20 µM | CHO-XBP1 luciferase reporter, IRE1-XBP1 UPR activation, luminescence; percent of tunicamycin response, DMSO as zero;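 active = versus positive control, 20 µM dose yields 30% or more activation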
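Material – CHO cell line with stable XBP1 luciferase reporter · Buffer or medium – F12 plus 10% FBS · Compound – single point, 20 µM final compound, 1% DMSO · Schedule – 16-18 h cell attachment at 37 °C, then 6 h compound exposure · Signal – Steady-Glo luminescence read · Benchmarks – high control tunicamycin 10 µg/mL final, low control DMSO vehicle only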
CHOP inh = blocks CHOP induction under ER stress. CHO-K1 CHOP-promoter luciferase, tunicamycin-induced, 15-18 h. inhibition, % at 10 µM. 3.8% of 220,000 active. AID 2732;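 active = compounds that reduced the stress-induced luciferase reporter signal by more than about 70% of percent inhibition, limit read from the data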
UPR CHOP act = apoptotic UPR (CHOP) activation; CHO-CHOP luciferase reporter, luminescence; percent of tunicamycin response over DMSO baseline; activation, % at 10 µM; 0.34% of 330,000 active;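 active = at 10 µM dose, activation of 40% or more, normalized to positive control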
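System: CHO CHOP reporter cells. Amount: 500 cells per well. Buffer or medium: F12 medium, 10% FBS. Compound dosing: one dose, 10 µM in 0.5% DMSO. Incubation: 6 h compound exposure at 37 °C after overnight seeding. Technique: Steady-Glo luciferase luminescence. Benchmarks: tunicamycin and DMSO controls.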
A number is an active result; 0 = inactive; - = no result shown. Shown is part of a subset that was picked to be rich in hits.

SMILES	A1 inh	XBP1 UPR activ	CHOP inh	UPR CHOP act
CC(C)OC(=O)c1cc(C(=O)c2cc(Br)ccc2O)coc1=N	0	0	0	0
Cn1nc(-c2ccc(Cl)cc2)c2cc(C(=O)N3CCN(c4ccccc4)CC3)sc21	0	0	0	0
NC(=O)c1cccn1-c1ncc(C(F)(F)F)cc1Cl	0	0	0	0
CC1(C)CC(n2c(=S)[nH]c3ccccc3c2=O)CCO1 (stereo not drawn)	0	0	0	0
Cc1cc(C)c(S(=O)(=O)N2CCOC2CNC(=O)C(=O)NCCCN2CCCC2=O)c(C)c1 (stereo not drawn)	0	0	-	0
COc1ccc(/C=N/NS(=O)(=O)c2ccccc2)cc1OC(=O)c1ccc(C)cc1	0	0	73.8	0
COC(=O)C1C(=O)C2=C(CC1C)NC(C)=C(C(=O)OC(C)C)C2c1ccc(C)o1 (stereo not drawn)	0	0	0	0
COc1ccc(/C=N/NC(=O)CC(=O)N/N=C/c2ccc(OC)cc2)cc1	0	0	0	0
Cc1nnsc1C(=O)N/N=C/c1ccccc1	0	0	0	0
N#C/C(=C\c1ccc(OCc2ccc(C(=O)O)cc2)cc1)C(=O)N1CCOCC1	0	0	81.8	0
Cc1ccc(C)c(NC(=O)CN(C)C(=O)[C@@H](NC(N)=O)C(C)C)c1	0	0	0	0
O=C(Cc1ccccc1)Nc1nccs1	0	0	-	0
O=C(Nc1nnc(-c2cccs2)o1)c1cccc(Oc2ccccc2)c1	0	0	84	0
O=C(CSc1nc2ccccc2n1CCc1ccccc1)NC1CCS(=O)(=O)C1 (stereo not drawn)	0	0	0	0
Cc1ccccc1NC(=O)CSc1nnc(-c2ccco2)n1N	0	0	-	0
CCN1C(=O)[C@H]2[C@@H](c3ccc(-c4ccc(Cl)c(Cl)c4)cc3)N[C@@](Cc3ccccc3)(C(=O)OC)[C@H]2C1=O	0	0	-	0
C(=C\c1ccccc1)/CN1CCN(c2ncnc3c2oc2ccccc23)CC1	0	0	94.0	0
Cc1ccc(Nc2c(-c3ccccn3)nc3cc(C)ccn23)cc1	0	0	75.5	0
Cn1c(C(=O)N2CCN(Cc3ccc4c(c3)OCO4)CC2)cc2c(=O)n(C)c3ccccc3c21	0	0	0	0
Cc1cc(Cl)c(S(=O)(=O)N2CCCCCC2)cc1OCC(=O)NC1CCCCC1	0	0	92	0
Cc1ccc2[nH]c(=O)c(CNS(=O)(=O)c3ccccc3)c(-c3ccccc3)c2c1	0	0	87	0
O=C(Nc1ccc(Cl)cc1)OCc1cn(-c2ccc(Cl)cc2)nn1	0	0	73	0
CN1C(=S)SC(/[N+]([O-])=C\c2ccccc2F)C1(C)C (stereo not drawn)	0	0	0	0
O=C(O)c1ccccc1C(=O)N(c1ccccc1)c1ccccc1	0	0	-	0
O=C(c1ccccc1)c1cc(-c2ccccc2)on1	0	0	92.6	0
SMILES	A1 inh	XBP1 UPR activ	CHOP inh	UPR CHOP act
CCn1c(SCC(=O)Nc2ccc3c(c2)oc2ccccc23)nnc1-c1ccc(N)cc1	0	0	95.1	0
CCOC(=O)Cn1c(=NC(=O)c2ccc([N+](=O)[O-])s2)sc2ccccc21	0	0	80.5	0
O=C(Nc1ccc(-c2nnc3n2CCCCC3)cc1)c1cc2ccccc2o1	0	0	0	0
CCC(=O)OCc1c(C(F)(F)F)nn(C)c1Sc1ccc(Cl)cc1	0	0	79	0
COc1ccc(-n2c(SCC(=O)Nc3nccs3)nc3c(c2=O)SC(C)C3)cc1 (stereo not drawn)	0	0	0	0
CCCCSCCCNC(=O)c1ccc(CS(=O)(=O)c2ccccc2OC)o1	0	0	-	0
OC(CN1CCN(c2ccccn2)CC1)Cn1c2ccccc2c2ccccc21 (stereo not drawn)	0	0	72	0
Cc1cc(Nc2ccccc2)nn1C(=O)c1ccc([N+](=O)[O-])cc1	0	0	0	0
Cc1ccc(S(=O)(=O)Oc2ccc(/C=C(/NC(=O)c3ccccc3)C(=O)NCCC(=O)O)cc2)cc1	0	0	0	0
O=C(Nc1nnc(CCN2CCCCC2)s1)c1ccccc1	0	0	0	0
CCc1ccc(C(C)NC(=O)/C(C#N)=C\c2cn[nH]c2-c2ccccc2)cc1 (stereo not drawn)	0	0	78	0
CCOC(=O)C1CCN(S(=O)(=O)c2ccc(OC)c(OC)c2)CC1	0	0	0	0
CC(=O)Nc1ccc(NC(=O)c2ccc(NS(=O)(=O)c3cc(C(C)(C)C)cc(C)c3C)cc2)cc1	0	0	76.4	0
CCc1ccc(CN(C)CC(=O)Nc2ccc3c(c2)CCC3)cc1	0	0	92	0
O=C(c1ccccc1)N1CCN(CC2CC=CCC2)CC1 (stereo not drawn)	0	0	79	0
COc1ccc(C(CC(=O)c2ccccc2)CC(=O)c2ccccc2)cc1	0	0	0	0
CCCCCCCCCn1ccc(=N)cc1	0	0	75.8	0
O=C(C[n+]1cccc(/C=N/O)c1)N(Cc1ccccc1)Cc1ccccc1	0	0	0	0
Cc1cc(Nc2ccccc2)nn1C(=O)c1ccc(Cl)cc1	0	0	77	0
Cc1cccc(C)c1OCC(O)CN1CCC(CN2C(=O)c3cccc4cccc(c34)C2=O)CC1 (stereo not drawn)	0	0	79.2	0
NC(=O)CC(NC(=O)Cc1ccc(Br)cc1)c1ccc(NCc2ccc(F)cc2)c([N+](=O)[O-])c1 (stereo not drawn)	0	0	93	0
CCCSc1ccc2nc(-c3ccccc3)cn2c1	0	0	85.9	0
COC(=O)c1c(C(=O)OC)c(-c2ccc(Cl)cc2)n2c1CS(=O)(=O)C2	0	0	0	0
CCOC(=O)C1(C(C)(C)CC)CC(CSc2nc3ccccc3[nH]2)OC1=O (stereo not drawn)	0	0	75	0
O=C(Cn1c(=O)sc2ccccc21)NCc1ccccn1	0	0	75	0
SMILES	A1 inh	XBP1 UPR activ	CHOP inh	UPR CHOP act
CCN(CC)c1c(-c2ccccc2)c2cc(C)ccc2[nH]c1=O	-	0	95	0
Oc1c(C(c2cccs2)N2CCN(c3ccccc3)CC2)ccc2cccnc12 (stereo not drawn)	0	0	99	87
O=C(COc1ccc(Cl)cc1Cl)Nc1c(-c2cccs2)nc2ccccn12	0	0	85	0
O=C(Nc1ccc(N2CCCCC2)cc1)c1ccccn1	0	0	94	0
OC(CNCCC1C=Nc2ccccc21)Cn1c2ccc(Cl)cc2c2cc(Cl)ccc21 (stereo not drawn)	0	-	109	-
COc1ccccc1C(=O)NC(CCSC)C(=O)NCC(c1cccs1)N1CCOCC1 (stereo not drawn)	0	0	-	0
N#C/C(=C\c1cn[nH]c1-c1ccc(Cl)cc1)C(=O)NC1CC1	0	0	0	0
Brc1ccc(-c2nnc(-c3ccccc3)c(N3CCSCC3)n2)cc1	0	0	0	0
COC(=O)c1ccc(Oc2nc(N3CCCCC3)nc(N3CCOCC3)n2)cc1	0	0	71	0
CC(=O)c1cccc(NS(=O)(=O)c2ccc(N/C=C/C(=O)c3ccc(F)cc3)cc2)c1	0	0	82.9	0
COc1ccc(/C=N/NS(=O)(=O)c2ccc(C)cc2)cc1OC(=O)c1ccccc1	0	0	0	0
Cc1ccccc1NC(=O)CN1C(=O)CSc2ccccc21	0	0	0	0
CCCc1nc(SCc2ccccn2)c2c(=O)n(C)c(=O)n(C)c2n1	0	0	70	0
CCCn1c(SCC(=O)Nc2nc3c(s2)CCCC3)nc2c1c(=O)n(C)c(=O)n2C	0	0	71	0
COc1ccccc1/C=C1\SC(=S)N(CC(=O)Nc2nnc(C)s2)C1=O	0	0	72	0
Cc1noc(C)c1COc1ccc(C(=O)OCC(=O)OC(C)(C)C)cc1	0	0	0	0
